Data from ChEMBL document CHEMBL4033743, “Design, synthesis, and structure-activity relationships of pyrimido[4,5-b]indole-4-amines as microtubule depolymerizing agents that are effective against multidrug resistant cells” (Bioorg Med Chem Lett, 2017).
Calls of active or inactive are those of the source.

Columns and labels:
MDA-MB-435 = test: Antiproliferative activity against human MDA-MB-435 cells by SRB assay; type: functional, cell-based
In short: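 Proliferation of MDA-MB-435 melanoma cells was read by sulforhodamine B (SRB) assay. IC50 was taken as the concentration causing 50% inhibition of proliferation.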

Rattus norvegicus = species on record: Rattus norvegicus; test: Induction of microtubule depolymerization in rat A10 cells assessed as cellular microtubule loss up to 40 uM incubated for 18 hrs by indirect immunofluorescence assay; type: cell-based
In short: (§1)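 Cellular microtubule loss was scored. EC50 was defined as the concentration causing 50% loss of cellular microtubules.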

[1] = Antiproliferative activity against human SKOV3-MDR1-M6/6 cells by SRB assay; type: functional, cell-based
In short: (§2)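 Antiproliferative IC50s were measured by SRB assay in isogenic cell-line pairs. For Pgp-mediated resistance, the pair was parental SK-OV-3 ovarian cancer cells and Pgp-expressing SK-OV-3 MDR-1-M6/6 cells. For βIII-tubulin-mediated resistance, the pair was parental HeLa cells and βIII-tubulin-expressing HeLa cells.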

[2] = Ratio of EC50 for induction of microtubule depolymerization in rat A10 cells to IC50 for antiproliferative activity against human MDA-MB-435 cells
HeLa [3] = test: Antiproliferative activity against human HeLa cells expressing beta3-tubulin by SRB assay; type: functional, cell-based; in short: as §2
Bos taurus = species on record: Bos taurus; test: Inhibition of [3H]colchicine binding to bovine brain tubulin at 5 uM
SK-OV-3 = test: Antiproliferative activity against human SKOV3 cells by SRB assay; type: functional, cell-based; in short: as §2
[4] = Inhibition of bovine brain tubulin assembly; set-up: species or system Bos taurus
[5] = Induction of microtubule depolymerization in rat A10 cells assessed as cellular microtubule loss incubated for 18 hrs by indirect immunofluorescence assay; type: cell-based; details: A10, 18 h; in short: as §1
[6] = Resistance index, ratio of IC50 for antiproliferative activity against human SKOV3-MDR1-M6/6 cells to IC50 for antiproliferative activity against human SKOV3 cells; type: functional
In short: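 Relative resistance (Rr) was calculated as the SRB IC50 in Pgp-expressing SK-OV-3 MDR-1-M6/6 cells divided by the SRB IC50 in parental SK-OV-3 cells.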

HeLa [7] = test: Resistance index, ratio of IC50 for antiproliferative activity against human HeLa cells expressing beta3-tubulin cells to IC50 for antiproliferative activity against human HeLa cells; type: functional
In short: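 Relative resistance (Rr) was calculated as the SRB IC50 in βIII-tubulin-expressing HeLa cells divided by the SRB IC50 in parental HeLa cells.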

HeLa [8] = test: Antiproliferative activity against human HeLa cells by SRB assay; type: functional, cell-based; in short: as §2

Row | SMILES | IC50 (MDA-MB-435) [nM] | IC50 (HeLa [3]) [nM] | inhibition (Bos taurus) [%] | IC50 (SK-OV-3) [nM] | IC50 [4] [nM] | EC50 [5] [nM] | IC50 (HeLa [8]) [nM] | Activity (Rattus norvegicus) | IC50 [1] [nM] | Ratio [2] | Ratio IC50 [6] | Ratio IC50 (HeLa [7])
1 | COc1ccc(N(C)c2nc(N)nc3[nH]c4cccc(Cl)c4c23)cc1 | 3900 | – | – | – | – | – | – | inactive | – | – | – | –
2 | COc1ccc2c(c1)CCCN2c1nc(N)nc2[nH]c3cccc(Cl)c3c12 | 271 | – | – | – | – | 3700 | – | – | – | 15 | – | –
3 | COc1ccc(N(C)c2nc(N)nc3[nH]c4cccc(C)c4c23)cc1 | 220 | – | – | – | – | 1400 | – | – | – | 6.5 | – | –

The next compounds have a lower IC50 (MDA-MB-435) than those just listed; values first:

Row | IC50 (MDA-MB-435) [nM] | IC50 (HeLa [3]) [nM] | inhibition (Bos taurus) [%] | IC50 (SK-OV-3) [nM] | IC50 [4] [nM] | EC50 [5] [nM] | IC50 (HeLa [8]) [nM] | SMILES | Activity (Rattus norvegicus) | IC50 [1] [nM] | Ratio [2] | Ratio IC50 [6] | Ratio IC50 (HeLa [7])
4 | 130 | 99.5 | 62 | 173 | 2300 | 1200 | 142 | COc1ccc(N(C)c2ncnc3[nH]c4ccccc4c23)cc1 | – | 224 | 9.2 | 1.4 | 0.8
5 | 89.1 | 78.4 | 67 | 156 | 2300 | 1100 | 118 | CSc1ccc(N(C)c2nc(N)nc3[nH]c4ccccc4c23)cc1 | – | 160 | 12 | 1 | 0.7
6 | 54.4 | 87 | 71 | 83.2 | 2200 | 150 | 72.1 | COc1ccc2c(c1)CCCN2c1nc(N)nc2[nH]c3ccccc3c12 | – | 135 | 2.8 | 1.6 | 1.2
7 | 33.9 | 31.8 | 67 | 60.5 | 1200 | 130 | 50.5 | COc1ccc(N(C)c2nc(C)nc3[nH]c4ccccc4c23)cc1 | – | 78 | 3.8 | 1.3 | 0.6
